ChEMBL document CHEMBL4041548, “Ester Prodrugs of IHVR-19029 with Enhanced Oral Exposure and Prevention of Gastrointestinal Glucosidase Interaction” (ACS Med Chem Lett, 2017)

Key:
[1] = Prodrug activation in simulated gastric fluid assessed as 3-(tert-butyl)-1-cyclohexyl-1-(6-((2R,3R,4R,5S)-3,4,5-trihydroxy-2-(hydroxymethyl)piperidin-1-yl)hexyl)urea formation at 5 uM measured after 4 hrs by LC-MS/MS analysis
Outline: (§1)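 Chemical stability assessed by incubation in simulated gastric fluid and simulated intestinal fluid; percent of compound remaining was measured.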

[2] = Stability in simulated gastric fluid assessed as parent compound remaining at 5 uM measured after 4 hrs by LC-MS/MS analysis; outline: as §1
Mus musculus [3] = test: Prodrug activation in BALB/c mouse assessed as 3-(tert-butyl)-1-cyclohexyl-1-(6-((2R,3R,4R,5S)-3,4,5-trihydroxy-2-(hydroxymethyl)piperidin-1-yl)hexyl)urea formation at 100 mg/kg, po administered as single dose measured after 3 hrs by LC-MS/MS analysis; assay type: organism-based; conditions: in vivo
Outline: (§2)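 Male BALB/c mice dosed with the prodrugs or the parent orally (25 or 100 mg/kg) or intravenously (5 mg/kg). The parent compound was quantified in plasma and PK parameters were derived from it. The first sampling point was 5 min post-dose, and prodrugs were tracked up to 4 h.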

Mus musculus [4] = test: Prodrug activation in BALB/c mouse assessed as 3-(tert-butyl)-1-cyclohexyl-1-(6-((2R,3R,4R,5S)-3,4,5-trihydroxy-2-(hydroxymethyl)piperidin-1-yl)hexyl)urea half life at 100 mg/kg, po administered as single dose by LC-MS/MS analysis; assay type: organism-based; conditions: in vivo; outline: as §2
Mus musculus [5] = test: Prodrug activation in po dosed BALB/c mouse assessed as 3-(tert-butyl)-1-cyclohexyl-1-(6-((2R,3R,4R,5S)-3,4,5-trihydroxy-2-(hydroxymethyl)piperidin-1-yl)hexyl)urea formation measured after 5 mins by LC-MS/MS analysis; assay type: organism-based; conditions: in vivo; outline: as §2
[6] = Metabolic stability in pooled human liver microsomes assessed as parent compound remaining at 200 uM measured after 60 mins in presence of NADPH and UDPGA by LC-MS/MS analysis; assay type: ADME, microsome; conditions: read-out: Stability
Outline: (§3)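 Prodrugs or parent incubated in pooled human or mouse liver microsomes for up to 60 min, with or without cofactor. Percent remaining and percent conversion to the parent were measured.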

[7] = Prodrug activation in human intestinal S9 fraction assessed as 3-(tert-butyl)-1-cyclohexyl-1-(6-((2R,3R,4R,5S)-3,4,5-trihydroxy-2-(hydroxymethyl)piperidin-1-yl)hexyl)urea formation by measuring prodrug remaining at 200 uM measured after 1 hr in presence or absence of NADPH by LC-MS/MS analysis; set-up: species or system Intestine; conditions: s9, 1 h
Outline: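 Compounds incubated with intestinal S9 fraction for 1 h. Percent prodrug remaining and percent conversion to the parent were measured.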

[8] = Half life in pooled mouse liver microsomes at 200 uM by LC-MS/MS analysis; assay type: ADME, microsome; conditions: liver microsomes; outline: as §3
Mus musculus [9] = test: Prodrug activation in BALB/c mouse assessed as 3-(tert-butyl)-1-cyclohexyl-1-(6-((2R,3R,4R,5S)-3,4,5-trihydroxy-2-(hydroxymethyl)piperidin-1-yl)hexyl)urea Tmax at 100 mg/kg, po administered as single dose by LC-MS/MS analysis; assay type: organism-based; conditions: in vivo; outline: as §2
Mus musculus [10] = test: Prodrug activation in po dosed BALB/c mouse assessed as 3-(tert-butyl)-1-cyclohexyl-1-(6-((2R,3R,4R,5S)-3,4,5-trihydroxy-2-(hydroxymethyl)piperidin-1-yl)hexyl)urea formation measured up to 4 hrs by LC-MS/MS analysis; assay type: organism-based; conditions: in vivo; outline: as §2

Row | SMILES | Drug metabolism [1] | Stability [2] | Drug metabolism (Mus musculus [3]) | t1/2 (Mus musculus [4]) | Drug metabolism (Mus musculus [5]) | remaining at 1 h, 200 µM [6] | Stability [7] | half-life at 200 µM [8] | Tmax (Mus musculus [9]) | Drug metabolism (Mus musculus [10])
1 | CCCC(=O)OC[C@@H]1[C@@H](OC(=O)CCC)[C@H](OC(=O)CCC)[C@@H](OC(=O)CCC)CN1CCCCCCN(C(=O)NC(C)(C)C)C1CCCCC1 | 0% | 89% | > 1 µM | 137 min | Metabolite_Detected | 4% | < 50% | 20 min | 30 min | –
2 | CC(C)C(=O)OC[C@@H]1[C@@H](OC(=O)C(C)C)[C@H](OC(=O)C(C)C)[C@@H](OC(=O)C(C)C)CN1CCCCCCN(C(=O)NC(C)(C)C)C1CCCCC1 | 0% | 108% | – | 70.8 min | – | 2% | < 50% | 14 min | 30 min | Metabolite_Notdetected
3 | CC(=O)OC[C@@H]1[C@@H](OC(C)=O)[C@H](OC(C)=O)[C@@H](OC(C)=O)CN1CCCCCCN(C(=O)NC(C)(C)C)C1CCCCC1 | 0% | 94% | – | 43.2 min | Metabolite_Detected | 0% | < 50% | 2 min | 15 min | –
